Calls of active or inactive are those of the source. No cut-off for these calls is given here.
Legend:
[1] = system: Candida albicans; test: Antifungal activity against Candida albicans DAY185 assessed as lowest compound concentration causing =>80% reduction in cell viability after 48 hrs by XTT assay; type: organism-based
[2] = system: Candida albicans; test: Antifungal activity against Candida albicans DAY185 assessed as inhibition of biofilm formation after 48 hrs by XTT assay; type: functional, organism-based
[3] = system: MIA PaCa-2; test: Cytotoxicity against human MIAPaCa2 after 24 hrs by MTT assay; type: cell-based; conditions: MIA PaCa-2, 24 h
Summary of the method: (§1)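 MIA PaCa-2 cells, 10^4 per well, attached overnight at 37 °C, 5% CO2; compounds in DMSO added (final DMSO 1% by vol.), 24 h exposure; viability by MTT assay.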

[4] = system: Candida albicans; test: Antifungal activity against Candida albicans DAY185 assessed as inhibition of hyphae formation after 6 hrs by phase contrast microscopic analysis; type: functional, organism-based
Summary of the method: (§2)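 BHI overnight cells washed, suspended in PBS, seeded 1×10^6 cells/well, 37 °C 1 h; non-adherent cells washed off; RPMI 1640 with 2% glucose plus compound in DMSO (1% by vol.), 37 °C up to 24 h; germ tubes/hyphae scored by phase contrast microscopy (×200) at 2.5, 6 and 24 h.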

[5] = system: Candida albicans; test: Antifungal activity against Candida albicans DAY185 assessed as inhibition of germ tube formation at 50 uM after 6 hrs by phase contrast microscopic analysis; type: functional, organism-based; summary of the method: as §2
[6] = system: Candida albicans; test: Antifungal activity against Candida albicans DAY185 assessed as inhibition of hyphae formation at 50 uM after 6 hrs by phase contrast microscopic analysis; type: functional, organism-based; summary of the method: as §2
[7] = system: Candida albicans; test: Antifungal activity against Candida albicans DAY185 assessed as truncated hyphae formation at 50 uM after 24 hrs by phase contrast microscopic analysis; type: functional, organism-based; summary of the method: as §2
[8] = system: Candida albicans; test: Antifungal activity against Candida albicans DAY185 assessed as inhibition of biofilm formation at 0.2 to 100 uM administered 2 to 4 hrs after microbial seeding in 96-well microplate followed by 48 hrs incubation by XTT assay; type: functional, organism-based
Summary of the method: (§3)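 Time-of-addition variant of the biofilm assay: compound 100 to 0.2 μM added at -0.5, 0, 2, 4, 6 or 8 h after seeding in RPMI 1640/MOPS; at 48 h wells washed twice with PBS, biofilm quantified by XTT; triplicate in each of three trials; IC50 for 50% reduction of biofilm formation from curve fitting.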

[9] = system: Candida albicans; test: Antifungal activity against Candida albicans DAY185 assessed as inhibition of biofilm formation at 0.2 to 100 uM administered 6 hrs after microbial seeding in 96-well microplate followed by 48 hrs incubation by XTT assay; type: functional, organism-based; summary of the method: as §3
[10] = system: Candida albicans; test: Antifungal activity against Candida albicans DAY185 assessed as inhibition of biofilm formation at 0.2 to 100 uM administered 8 hrs after microbial seeding in 96-well microplate followed by 48 hrs incubation by XTT assay; type: functional, organism-based; summary of the method: as §3
[11] = system: MIA PaCa-2; test: Cytotoxicity against human MIAPaCa2 up to 200 uM after 24 hrs by MTT assay; type: cell-based; conditions: mia paca-2, 24 h; summary of the method: as §1

SMILES	MIC [1] [µM]	IC50 [2] [µM]	further results
CC1(C)C=Cc2c(ccc3c2[N+]([O-])=C2C3=C[C@@]34NC(=O)[C@]5(CCCN5C3=O)C[C@H]4C2(C)C)O1 [AVRAINVILLAMIDE]	> 200	43.3	IC50 [3]: 11.3 µM
CC(C)=CCC/C(C)=C/CC/C(C)=C/CO [FARNESOL]	> 200	129	–
CC1(C)C=Cc2c(ccc3c2NC(=O)[C@@]32C[C@@]34NC(=O)[C@]5(CCCN5C3=O)C[C@H]4C2(C)C)O1 [NOTOAMIDE B]	> 200	109	–
CC1(C)C=Cc2c(ccc3c4c([nH]c23)C(C)(C)[C@@H]2C[C@]35CCCN3C(=O)[C@]2(NC5=O)[C@H]4O)O1 [NOTOAMIDE R]	> 200	97.3	–
CC1(C)C=Cc2c(ccc3c2NC(=O)[C@@]32[C@H](O)[C@@]34NC(=O)[C@]5(CCCN5C3=O)C[C@H]4C2(C)C)O1 [SCLEROTIAMIDE]	> 200	93.5	–
CC1(C)C=Cc2c(ccc3c4c([nH]c23)C(C)(C)[C@@H]2C[C@]35CCCN3C(=O)[C@@]2(C4)NC5=O)O1 [STEPHACIDIN A]	> 200	55.2	–
C/C=C/C=C/C=C/[C@H]1C[C@@H](O)CC(=O)[C@@H]1C [WAIKIALIDE A]	> 200	32.4	inhibition [4]: Dose-dependent effect; inhibition [5]: Active; inhibition [6]: Active; Activity [7]: Active
C/C=C/C=C/C=C/[C@H]1C[C@@H](O)C[C@@H](O)[C@@H]1C [WAIKIALIDE B]	> 200	97	–
CC1(C)C=Cc2c(ccc3c2[N+]([O-])=C2C(C)(C)[C@@H]4C[C@]56CCCN5C(=O)[C@]4(NC6=O)[C@H]4N5C(=O)[C@@]67CCCN6C(=O)[C@@]56[C@H](c5c([nH]c8c9c(ccc58)OC(C)(C)C=C9)C(C)(C)[C@@H]6C7)[C@]234)O1 [WAIKIALOID A]	> 200	1.4	inhibition [2]: Dose-dependent effect; inhibition [4]: Dose-dependent effect; inhibition [5]: Active; inhibition [6]: Active; Activity [7]: Active; inhibition [8]: Active; inhibition [9]: inactive; inhibition [10]: inactive; Activity [11]: Non-toxic
CC1(C)C=Cc2c(ccc3c2[N+]([O-])=C2C(C)(C)[C@@H]4C[C@]56CCCN5C(=O)[C@]4(NC6=O)[C@H]4N5C(=O)[C@@]67CCCN6C(=O)[C@@]56[C@@H]([C@]234)[C@]2(O)C(=[N+]([O-])c3c2ccc2c3C=CC(C)(C)O2)C(C)(C)[C@@H]6C7)O1 [WAIKIALOID B]	> 200	46.3	IC50 [3]: 8.2 µM

— ChEMBL document CHEMBL2040763, “Waikialoid A suppresses hyphal morphogenesis and inhibits biofilm development in pathogenic Candida albicans” (J Nat Prod, 2012)
